Source: ChEMBL document CHEMBL3352626, “Synthesis and biological evaluation of novel oxindole-based RTK inhibitors as anti-cancer agents” (Bioorg Med Chem, 2014)

Columns and labels:
[1] = Antiproliferative activity against human SGC7901 cells at 10 uM after 72 hrs by MTS assay; type: functional, SGC-7901
[2] = Antiproliferative activity against human Bel7402 cells at 10 uM after 72 hrs by MTS assay; type: functional, Bel-7402
[3] = Antiproliferative activity against human HCC827 cells at 10 uM after 72 hrs by MTS assay; type: functional
[4] = Antiproliferative activity against human PM8910 cells at 10 uM after 72 hrs by MTS assay; type: functional
U-251 = assay: Antiproliferative activity against human U251 cells at 10 uM after 72 hrs by MTS assay; type: functional
Summary of the method: (§1)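 Single-concentration screen. Cells at 4 × 10^4 cells/ml, seeded and incubated overnight, then given 10 µM compound in DMSO for 72 h (37 °C, 5% CO2), with DMSO-only controls. MTS added for 4 h and A490 read. Percent inhibition = (1 − OD490 treated/OD490 control) × 100, from triplicate experiments.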

NCI-H1975 = assay: Antiproliferative activity against human NCI-H1975 cells at 10 uM after 72 hrs by MTS assay; type: functional; summary of the method: as §1
[5] = Antiproliferative activity against human H460 cells at 10 uM after 72 hrs by MTS assay; type: functional, NCI-H460
A549 = assay: Antiproliferative activity against human A549 cells at 10 uM after 72 hrs by MTS assay; type: functional
[6] = Antiproliferative activity against human SKBR3 cells at 10 uM after 72 hrs by MTS assay; type: functional, SK-BR-3; summary of the method: as §1

Structure (SMILES) | Activity [1] [%] | Activity [2] [%] | Activity [3] [%] | Activity [4] [%] | Activity (U-251) [%] | Activity (NCI-H1975) [%] | Activity [5] [%] | Activity (A549) [%] | Activity [6] [%]
O=C1Nc2ncccc2/C1=C/c1ccc(N2CCOCC2)cc1 | 21.38 | 9.16 | 10.19 | -1.48 | -3.95 | 9.21 | 32.46 | 12.18 | 2.52
O=C1Nc2ccc(Cl)cc2/C1=N/c1ccc2[nH]ccc2c1 | 12.49 | 13.44 | 20.17 | 10.94 | 26.95 | 21.92 | 9.99 | -10.32 | 11.83
CCOC(=O)c1ccc(/N=C2\C(=O)Nc3ccc(Cl)cc32)c(Nc2cc(OC)cc(OC)c2)c1 | 64.74 | 28.63 | 41.43 | 42.24 | 7.98 | 65.83 | 57.08 | 32.9 | 41.17
C=CC(=O)N1CCN(c2ccc(/C=C3\C(=O)Nc4ncccc43)cc2)CC1 | 6.35 | 12.29 | 22.4 | 19.94 | 12.58 | 35.6 | 7.69 | 25.1 | 13.65
O=C1Nc2ccccc2/C1=C/c1ccc(N2CCN(C(=O)c3ccccc3)CC2)cc1 | 23.7 | 30.87 | 53.47 | 40.43 | 11.33 | 42.39 | 35.67 | 23.47 | 27.26
Cc1cc2cc(/N=C3\C(=O)Nc4ccc(Cl)cc43)ccc2[nH]1 | 7.05 | 6.73 | 23.12 | 12.97 | 7.94 | 26.35 | 8.51 | 7.35 | 9.84
O=CN1CCN(c2ccc(/C=C3\C(=O)Nc4ccccc43)cc2)CC1 | 16.5 | 25.97 | 26.61 | 27.47 | 2.24 | 27.15 | 32.06 | 25.54 | 7.42
O=C1Nc2ncccc2/C1=C/c1ccc(N2CCN(C(=O)CCCl)CC2)cc1 | 5.55 | 12.01 | 13.18 | 14.97 | -2.81 | 17.66 | 7.98 | 5.2 | 10.56
O=C1Nc2ncccc2/C1=C/c1c[nH]c2ccc(Br)cc12 | 32.51 | 42.22 | 39.64 | 40.59 | 5.06 | 71.46 | 39.48 | 29.66 | 27.26
Cn1cc(/C=C2/C(=O)Nc3ncccc32)c2ccccc21 | 22.39 | 24.47 | 37.21 | 22.23 | -0.65 | 38.04 | 19.17 | 11.36 | 8.29
O=C1Nc2ccc(Cl)cc2/C1=N/NC(=O)c1ccc(N2CCOCC2)c([N+](=O)[O-])c1 | 0.54 | 0.27 | 3.85 | 8.98 | -8.37 | 17.93 | 7.06 | 7.93 | 11.88
Nc1nc(N2CCOCC2)ccc1/N=C1\C(=O)Nc2ccc(Cl)cc21 | 18.63 | 18.8 | 33.66 | 26.03 | -0.07 | 56.34 | 37.48 | 34.07 | 17.97
COc1cc(OC)c(/C=C2\C(=O)Nc3ncccc32)c(OC)c1 | 35.63 | 40.41 | 17.03 | 41.21 | 7.46 | 66.49 | 53.98 | 39.96 | 2.1
O=C1Nc2ccc(Cl)cc2/C1=N/c1ccc2cc[nH]c2c1 | -0.27 | 5.59 | 24.95 | 11.93 | -5.47 | 47.6 | 17.08 | 10.2 | 14.03
O=C1Nc2ncccc2/C1=C/c1ncc[nH]1 | 12.69 | 3.18 | -5.39 | 0.71 | -2.99 | 22.81 | 13.74 | 6.76 | -0.35
O=C1Nc2ccc(Cl)cc2/C1=N/NC(=O)c1ccco1 | 10.02 | 12.57 | 7.22 | 15.69 | 12.52 | 27.45 | 17.15 | 11.52 | 23.68
O=C1Nc2ccc(Cl)cc2/C1=C/c1c[nH]c2ncccc12 | 31.4 | 34.51 | 25.9 | 29.28 | 5.49 | 48.72 | 48.99 | 34.13 | 10.07
O=CN1CCN(c2ccc(/C=C3\C(=O)Nc4ncccc43)cc2)CC1 | 9.66 | 15.45 | 14.61 | 10.13 | -12.2 | 23.51 | 13.68 | 0.14 | 7.8
CCn1c2ccccc2c2cc(/N=C3/C(=O)Nc4ccc(Cl)cc43)ccc21 | 15.22 | 16.52 | 37.81 | 24.55 | 8.03 | 59.78 | 30.28 | 26.46 | 20.02
O=C1Nc2ccc(Cl)cc2/C1=N/c1ccc2nc(S)[nH]c2c1 | 4.79 | 10.23 | 19.19 | 10.36 | -4.89 | 26.56 | 5.31 | 11.87 | 8.27
O=C1Nc2ncccc2/C1=C/c1c[nH]c2ccccc12 | 24.68 | 18.98 | 7.27 | 3.22 | 0.83 | 13.11 | 7.2 | 5.4 | 2.64
O=C1Nc2ccccc2/C1=C/c1ccc(N2CCOCC2)cc1 | 17.89 | 23.53 | 34.26 | 14.19 | 1.92 | 28.96 | 26.56 | 37.09 | 11.93
O=C1Nc2ccc(Cl)cc2/C1=N/c1ccc2ncccc2c1 | 11.48 | 0.92 | 36.53 | 17.04 | -1.16 | 48.22 | 24.3 | 33.82 | 24.97
O=C1Nc2ncccc2/C1=C/c1ccc(N2CCN(C(=O)c3ccccc3)CC2)cc1 | 15.99 | 17.58 | 21.77 | 13.74 | 3.44 | 35.62 | 17.24 | 10.59 | 9.07
CCOC(=O)c1ccc(/N=C2\C(=O)Nc3ccc(Cl)cc32)c(N2CCOCC2)n1 | 2.89 | 8.58 | 18.58 | 21.97 | 7.69 | 34.78 | 14.19 | 24.53 | 14.58
O=C1Nc2ncccc2/C1=C/c1ccccc1C(F)(F)F | 13.97 | 7.05 | 1.3 | 29.66 | -5.87 | 31.12 | 16.53 | 11.09 | 5.96
